Source: PubChem BioAssay (several laboratories)
An excerpt weighted towards active compounds, which were near 2.1% of everything screened.
Autophagy HCS: modulators of autophagy; MEF GFP-LC3 puncta imaging; test concentration mostly 10 µM; calls only at 10 µM (by protocol); 0.98% of 190,000 active;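 active means percentage of spot-positive cells more than 3 SD above its plate mean, without a fluorescence outlier flag or 80% toxicity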;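 further: spot-positive cell cutoff set from DMSO-treated cells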
Arbovirus anti: blocks arbovirus infection. arbovirus infection cell-based antiviral screen. inhibition, % at 10 µM. 0.37% of 200,000 active. AID 1251; in the data active means inhibition above about 30%
b-catenin transl: modulators of beta-catenin nuclear translocation; 0.3% of 190,000 active; HeLa beta-catenin nuclear translocation, immunofluorescence imaging; nuclear translocation activity, % at 5 µM;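 active means nuclear translocation activity above 50% at 5 µM, with a well cell count of 50 or more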;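 further: per-cell ratio of nuclear to cytoplasmic median beta-catenin stain intensity; plate controls were DMSO negative control for no effect and GSK-3 inhibitor IX positive control for full effect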
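Test system: human HeLa cells, endogenous beta-catenin. Times: 24 h compound exposure, 37°C. Measured by: beta-catenin immunofluorescence imaging with DAPI.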
MT stabilizer: stabilizes microtubules in HeLa cells; % tubulin-high responders, % at 10 µM; 0.83% of 200,000 active; HeLa tubulin immunostaining HCS, 24 h; share of cells brighter than vehicle mean+2SD; AID 2205;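 active means plate Z-score above 3 for both tubulin-high and condensed-nucleus cell shares, with cell loss under 80%, at 10 µM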;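 further: anti alpha tubulin signal scored within the nucleus-defined area of each cell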
ABCB1 inh: human ABCB1 inhibition, ABCG2 as counter-screen. P08183. 0.067% of 190,000 active. inhibition, % at 6.6 µM. CCRF-Adr cells, JC-1 efflux, flow cytometry; in the data active means inhibition above about 40%;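 further: 0% = vehicle and 100% = reference inhibitor; higher value means more JC-1 retained so stronger ABCB1 efflux block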
ABCG2 block: human ABCG2 inhibition, ABCB1 as counter-screen | Q9UNQ0 | IgMXP3 cells, JC-1 efflux, flow cytometry | 0.1% of 190,000 active | inhibition, % at 6.6 µM;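 active means inhibition above 80%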;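 further: 0% = DMSO and 100% = nicardipine control wells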
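Incubation: cells with compound and JC-1, 10 min at 25 °C, rotating, no wash / Test system: IgMXP3 (ABCG2) plus far-red-tagged CCRF-Adr (ABCB1) cells / Compound dosing: one concentration, 6.6 µM final / Also added: JC-1 fluorescent substrate / Evaluation: efflux inhibition in percent versus controls / Detection: flow cytometry, 530 nm JC-1 signal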
Numbers without * were called inactive; i = inactive; x = not tested or not shown; + = active, no number.

SMILES	Autophagy HCS	Arbovirus anti	b-catenin transl	MT stabilizer	ABCB1 inh	ABCG2 block
Oc1cccc(C2c3[nH]c4ccccc4c3CCN2Cc2ccc3c(c2)CCO3)c1 (stereo not given)	i	-12	10	8.2*	0	0
Clc1nc2ccccc2nc1-c1ccccc1	x	x	0	x	x	x
COc1ccc(NC(=O)CSc2ccc3c4c(cccc24)C(=O)c2ccccc2-3)cc1	+	-15	x	15	14	20
O=C(O)c1cnc(-c2ccccc2)nc1Sc1ccccc1Cl	i	43*	x	2	0	1
Cn1ccnc1C(=O)c1cc(SCC(=O)NCc2ccccc2)nc2ccccc12	i	-9	-2	16*	0	1
O=[N+]([O-])c1ccccc1NCCNS(=O)(=O)c1ccc(Cl)cc1	i	7	-3	3	1	13
CC1CCc2sc(C(=O)OCC(=O)NCc3ccc(F)cc3)cc2C1 (stereo not given)	i	4	119*	8	0	0
Cc1ccc(OCC(=O)Nc2ccc(Cl)cc2)c(-n2nc3ccccc3n2)c1	+	-21	1	5	2	12
Cc1cc(C)cc(OCc2nc3ncc(Br)cc3[nH]2)c1	+	x	x	34*	x	x
O=C1c2ccccc2C(=O)N1Cc1nc(-c2ccccn2)no1	i	6	1	5	0	1
O=C(CCCn1c(=O)oc2ccccc21)N1CCc2ccccc2C1	+	-5	-4	6	0	4
Cc1cc(C)cc(N(CCC(=O)O)S(=O)(=O)c2ccc(Cl)cc2)c1	i	2	-2	7	0	0
COc1ccc2c(c1)c(CC(=O)OCC(=O)O)c(C)n2C(=O)c1ccc(Cl)cc1	+	-2	-1	3	0	1
CCOc1ccc(Cn2c3ccc(OC)cc3c3nc4ccccc4nc32)cc1OC	+	10	-1	4	1	2
COc1cc(/C=N/n2cnc3scc(-c4cccs4)c3c2=O)cc(OC)c1OC	i	-10	2	30*	1	11
CCCCCC(=O)NC(=S)Nc1ccc(Cl)cn1	i	-1	-1	7	0	4
C#CCSc1ncc(S(=O)(=O)c2ccccc2)c(=O)[nH]1	i	30*	-2	2	0	1
CCOc1ccccc1NC(=O)CCSc1nc2n[nH]c(C)c2c(=N)n1-c1ccccc1Cl	+	-5	x	10	1	2
Cc1ccc(Cn2nc(C)c(NC(=O)CSc3n[nH]c(C)c3[N+](=O)[O-])c2C)cc1	i	0	-2	2	2	10
CCC(=O)Nc1sc(Cc2ccc3c(c2)OCO3)c(C)c1C(N)=O	x	x	0	x	x	x
O=C1c2ccccc2-c2onc3ccc(Oc4ccccc4)c1c23	+	-37	3	7	4	30
CCCCOC(=O)n1c(=O)oc2cc(S(=O)(=O)N3CCCCC3)ccc21	i	5	x	3	0	-2
CN(C(=O)COc1cc(=O)n(C)c2ccccc12)c1ccc(Cl)cc1	i	-8	x	2	-2	0
C=CC(=O)NCc1ccc(-c2csnn2)cc1	x	x	-1	x	x	x
O=S1(=O)C=C(N2CCCCC2)c2ccccc21	i	0	-3	4	-1	-2
Cc1noc(C)c1CSc1nc2sc(C)c(C)c2c(=O)n1-c1ccccc1	i	-11	x	2	6	13
Cn1c(/C(C#N)=C/c2ccc(-c3ccc(S(N)(=O)=O)cc3)o2)nc2ccccc21	+	2	-2	1	-1	0
O=C(/C=C/c1ccco1)Nc1nnc(-c2ccco2)s1	i	-15	12	8.2*	0	0
COc1ccc(NC(=O)Nc2ccc(C)cc2Br)c(OC)c1	i	-11	-3	4	0	6
